{"data": "Results from different studies", "cell line": "HCT-15", "read-out": "cell growth or viability"}
{"Structure (SMILES)": "CC(C)C[C@H](NC(=O)[C@H](Cc1ccccc1)NC(=O)c1cnccn1)B(O)O", "test": "ATP luminescence", "measurement": "IC50", "result": "9.6 nM"}
{"Structure (SMILES)": "COc1cccc(Oc2ccccc2NC(=O)CNC(=O)c2cccc3ccccc23)c1", "test": "SRB", "setting": "48 h", "measurement": "GI50", "result": "129 nM"}
{"Structure (SMILES)": "COc1cccc2c1C(=O)c1c(O)c3c(c(O)c1C2=O)C[C@@](O)(C(=O)CO)C[C@@H]3O[C@H]1C[C@H](N)[C@H](O)[C@H](C)O1", "test": "MTT", "setting": "24 h", "measurement": "IC50", "result": "6600 nM"}
{"Structure (SMILES)": "COc1cc(Nc2nccc(-c3cnn4nc(OC)ccc34)n2)cc(C(F)(F)F)c1", "test": "ATP luminescence", "measurement": "IC50", "result": "360 nM"}
{"Structure (SMILES)": "Cc1c(C)n(-c2c(C(C)C)cccc2C(C)C)c(=[Se])n1-c1c(C(C)C)cccc1C(C)C", "test": "MTT", "setting": "72 h", "measurement": "IC50", "result": "16200 nM"}
{"Structure (SMILES)": "CC(C)[C@H](N)c1nc2cc(-c3ccncc3F)sc2c(=O)[nH]1", "test": "MTT", "measurement": "IC50", "result": "301 nM"}
{"Structure (SMILES)": "CC(C)c1cccc(C(C)C)c1-n1ccn(-c2c(C(C)C)cccc2C(C)C)c1=[Se]", "test": "MTT", "setting": "72 h", "measurement": "IC50", "result": "14800 nM"}
{"Structure (SMILES)": "Cc1cc(C)n(C(=S)[S][Au][PH](CCCCCC[PH]([Au][S]C(=S)n2nc(C)cc2C)(c2ccccc2)c2ccccc2)(c2ccccc2)c2ccccc2)n1", "measurement": "GI50", "result": "1120 nM"}
{"Structure (SMILES)": "[Se]=c1n(C23CC4CC(CC(C4)C2)C3)ccn1C12CC3CC(CC(C3)C1)C2", "test": "MTT", "setting": "72 h", "measurement": "IC50", "result": "8300 nM"}
{"Structure (SMILES)": "COc1ccc(C(=O)/C=C/c2ccc3c(c2)OCCO3)cc1S(N)(=O)=O", "test": "SRB", "setting": "10 µM", "measurement": "inhibition", "result": "58%"}
{"Structure (SMILES)": "O=C(O)CCCc1ccccc1", "test": "MTT", "setting": "72 h", "measurement": "IC50", "result": "> 50000 nM"}
{"Structure (SMILES)": "S=C([S][Au-][P+](CCCCCC[P+]([Au-][S]C(=S)n1cccn1)(c1ccccc1)c1ccccc1)(c1ccccc1)c1ccccc1)n1cccn1", "measurement": "GI50", "result": "2880 nM"}
{"Structure (SMILES)": "COc1ccc(C(=O)/C=C/c2cccc(Cl)c2Cl)cc1S(N)(=O)=O", "test": "SRB", "setting": "48 h", "measurement": "GI50", "result": "1300 nM"}
